Measured values reported in ChEMBL document CHEMBL4316635, “Synthesis, Structure Revision, and Cytotoxicity of Nocarbenzoxazole G” (J Nat Prod, 2019).

Legend:
T98G = experiment: Cytotoxicity in human T98G cells assessed as reduction in cell viability incubated for 48 hrs by CCK8 assay; format: cell-based
Procedure, shortened: (§1)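 Exponentially growing cells, routinely kept in DMEM or RPMI1640 (line-dependent) with 10% FBS, penicillin/streptomycin at 37 °C and 5% CO₂, were seeded at 1.0 × 10⁴ cells/well in triplicate. The next day they were treated at 1.25–20 μM for 48 h. CCK-8 reagent was then added for 1 h and absorbance read at 450 nm. Controls received medium with 0.5% (v/v) DMSO.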

MDA-MB-231 = experiment: Cytotoxicity in human MDA-MB-231 cells assessed as reduction in cell viability incubated for 48 hrs by CCK8 assay; format: functional, cell-based; settings: MDA-MB-231, 48 h; procedure, shortened: as §1
Hep 3B2 = experiment: Cytotoxicity in human Hep3B cells assessed as reduction in cell viability incubated for 48 hrs by CCK8 assay; format: functional, cell-based; procedure, shortened: as §1
HeLa = experiment: Cytotoxicity in human HeLa cells assessed as reduction in cell viability incubated for 48 hrs by CCK8 assay; format: functional, cell-based; procedure, shortened: as §1
MCF7 = experiment: Cytotoxicity in human MCF7 cells assessed as reduction in cell viability incubated for 48 hrs by CCK8 assay; format: functional, cell-based; settings: MCF7, 48 h; procedure, shortened: as §1
HepG2 = experiment: Cytotoxicity in human HepG2 cells assessed as reduction in cell viability incubated for 48 hrs by CCK8 assay; format: functional, cell-based; settings: HepG2, 48 h; procedure, shortened: as §1

Compound	IC50 (T98G) [µM]	IC50 (MDA-MB-231) [µM]	IC50 (Hep 3B2) [µM]	IC50 (HeLa) [µM]	IC50 (MCF7) [µM]	IC50 (HepG2) [µM]
OCc1ccc2oc(-c3ccc(O)cc3)nc2c1	> 20	> 20	> 20	4.7	> 20	> 20
COc1cc(O)ccc1-c1nc2cc(CO)ccc2o1	> 20	> 20	> 20	2.9	> 20	> 20
Cc1cc(-c2nc3cc(CO)ccc3o2)cc(C)c1N	> 20	> 20	> 20	19	> 20	> 20
COc1cc(-c2nc3cc(CO)ccc3o2)ccc1O	> 20	> 20	> 20	5.7	> 20	> 20
OCc1ccc2oc(-c3ccc(O)c(Cl)c3)nc2c1	> 20	> 20	> 20	11	> 20	> 20
OCc1ccc2oc(-c3ccc4[nH]ccc4c3)nc2c1	> 20	> 20	> 20	8.9	> 20	> 20
OCc1ccc2oc(-c3ccc4cc(O)ccc4c3)nc2c1	> 20	> 20	> 20	0.56	> 20	> 20
OCc1ccc2oc(-c3ccc(Cl)cc3)nc2c1	> 20	> 20	> 20	16	> 20	> 20
